# Results reported in article PMC6590913 (Journal of medicinal chemistry, 2019).
# pIC50: −log10 of the molar value.
# Columns and labels:
# cells of the SRE.L assay = experiment: Cytotoxicity in the SRE.L assay determined by CellTiter-Fluor; format: cell-based
# [1] = as above; format: cell-based; conditions: human, cells of the SRE.L assay
# CTGF gene expression = experiment: qPCR for LPA-stimulated expression of CTGF in primary dermal fibroblasts; format: cell-based, human; conditions: for Effect on CTGF gene expression: then LPA 1 h, primary human dermal fibroblasts
# [2] = tested on: bleomycin-induced dermal fibrosis; conditions: mice; cited from earlier work
# [3] = tested on: Rho/MRTF/SRF-mediated gene transcription (SRE.L); experiment: SRE.L luciferase reporter assay, cell line not stated; format: cell-based; conditions: for SRE.L activity: Figure 3, heterocycle and carboxylic acid replacements
# Summary of the method: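 Gα12-stimulated SRE.L luciferase reporter in transiently transfected PC-3 or HEK293T cells. PC-3 format: 20,000 cells/well in 10% FBS/DMEM, next day co-transfected with SRE.L luciferase reporter plus Gα12 Q231L or empty pcDNA (Lipofectamine 2000). After 4 h, switched to 0.5% FBS/DMEM with test compound or DMSO overnight. WST-1 viability read at 450 nm, then lysis and luciferase read.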
# [4] = tested on: bleomycin-induced lung fibrosis; conditions: mice, dose of 300 mg/kg; cited from earlier work
# [5] = tested on: Rho/MRTF/SRF-mediated gene transcription (SRE.L); experiment: Gα12-stimulated SRE.L luciferase reporter assay in PC3 cells; format: cell-based; conditions: for pIC50: Homo sapiens, PC-3, read-out: SRE.L IC50; for SRE.L activity: Table 2 sidechain SAR, PC3 cells
# Summary of the method: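 PC-3 cells plated at 20,000/well in DMEM with 10% FBS. Next day they were lipofected with 56 ng SRE.L luciferase reporter plus 2 ng/well Gα12 Q231L or pcDNA. After 4 h, medium was switched to 0.5% FBS DMEM, and compound or DMSO was added overnight. Viability was then read by WST-1 (450 nm), and cells were lysed for luciferase. Mean of n = 3.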
# [6] = tested on: bleomycin-induced dermal fibrosis; experiment: Bleomycin-induced dermal fibrosis in mice; format: in vivo, mouse
# [7] = tested on: Rho/MRTF/SRF-mediated gene transcription (SRE.L); experiment: Gα12-stimulated SRE.L luciferase reporter assay in HEK293T cells; format: cell-based; conditions: for SRE.L activity: Figure 4, HEK293T cells, analogs with modified thioether
# [8] = Pharmacokinetic studies in mice; format: in vivo, female CD-1 mice; conditions: mouse, IV
# Summary of the method: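 Female CD-1 mice were dosed iv and/or po, with compound in 15% DMSO/15% PEG-400/70% PBS (v/v). Blood (50 μL) was sampled at 0.5, 2, 4 and 7 h, and plasma was frozen at -80 °C. Plasma levels were measured by a validated LC–MS/MS method. Parameters were derived non-compartmentally.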
structure (smiles),measurement,setting,value
COC(=O)c1ccc2c(c1)NC(=O)/C2=C(\Nc1ccc(N(C)C(=O)CN2CCN(C)CC2)cc1)c1ccccc1 [Nintedanib],Cytotoxicity,cells of the SRE.L assay; at 10 uM,some cytotoxicity
same,pIC50,[1],> 4.52
same,Cytotoxicity in the CTGF assay,CTGF gene expression; at 10^−5 M,cytotoxic
same,"CTGF expression, % of DMSO control",CTGF gene expression; at 10^−6 M,45 % of DMSO control
same,Minimum dose effective at preventing bleomycin-induced dermal thickness,[2],30 mg/kg/day
"Cc1ccc(=O)n(-c2ccccc2)c1 [Pirfenidone, reference compound]",Concentration above which cytotoxic,cells of the SRE.L assay; CellTiter-Fluor,> 100 µM
same,pIC50,[3]; read-out: SRE.L assay IC50,< 4.00
same,"CTGF expression, % control",CTGF gene expression; at 10^−5 M,91 % control
same,Effect on bleomycin-induced lung fibrosis,[4],attenuate bleomycin-induced lung fibrosis
"O=C(O)CCCCSc1nnc(-c2ccc(Cl)cc2Cl)o1 [8r, 5-((5-(2,4-dichlorophenyl)-1,3,4-oxadiazol-2-yl)thio)pentanoic acid]",pIC50,[5],7.37
O=C(O)CCSc1nnc(-c2cccnc2)o1 [compound 22],SRE.L activity,[3],complete loss in activity
"O=C(O)CCSc1nnc(-c2ccc(Cl)cc2Cl)o1 [8j, 3-((5-(2,4-dichlorophenyl)-1,3,4-oxadiazol-2-yl)thio)propanoic acid]",Bleomycin-induced fibrotic effects (dermal thickness and hydroxyproline content) vs bleomycin/vehicle control,"[6]; 10 mg/kg PO, 14 days",significant effects
same,Bleomycin-induced fibrotic effects (dermal thickness and hydroxyproline content),"[6]; 0.1, 1 and 10 mg/kg/day by oral gavage, 14 days",dose-dependently reduce
same,Effect on CTGF gene expression,CTGF gene expression; 48 h pre-treatment,neither 8j nor 19f had any significant effect
same,Effect on CTGF gene expression,CTGF gene expression; 72 h pre-treatment,dose-dependently reduced CTGF gene expression
"O=C(O)CCCSc1nnc(-c2ccc(Br)cc2Cl)o1 [8x, 4-((5-(4-bromo-2-chlorophenyl)-1,3,4-oxadiazole-2-yl)thio)butanoic acid]",Improvement in SRE.L activity relative to 8q,[7]; 4-Cl replaced by 4-Br,10 fold
O=C(O)CCCc1nnc(-c2ccc(Cl)cc2Cl)o1 [compound 29],SRE.L activity,[7],almost complete loss in activity
c1ccc(-c2nnc(SCCC3OCCCO3)o2)cc1 [compound 28],SRE.L activity,[3],abolished activity
"CNC(=O)CCSc1nnc(-c2ccc(Cl)cc2Cl)o1 [compound 9, 3-((5-(2,4-dichlorophenyl)-1,3,4-oxadiazol-2-yl)thio)-N-methylpropanamide]",pIC50,[5],< 4.00
same,SRE.L activity,[5],unsuccessful
O=C(O)CCSc1nnc(-c2ccncc2)o1 [compound 23],SRE.L activity,[3],complete loss in activity
"O=C(O)CCCS(=O)(=O)c1nnc(-c2ccc(Cl)cc2Cl)o1 [compound 21, 4-((5-(2,4-dichlorophenyl)-1,3,4-oxadiazol-2-yl)sulfonyl)butanoic acid]",SRE.L activity,[7],activity was lost
"O=C(O)CSCc1nnc(-c2ccc(Cl)cc2Cl)o1 [compound 13, 2-(((5-(2,4-dichlorophenyl)-1,3,4-oxadiazol-2-yl)methyl)thio)acetic acid]",SRE.L activity,[7],almost complete loss in activity
"O=C(O)CCCSc1nnc(-c2ccc(Cl)cc2Cl)o1 [8q, 4-((5-(2,4-dichlorophenyl)-1,3,4-oxadiazol-2-yl)thio)butanoic acid]",clearance rate relative to 8j,[8],~3 fold
"O=C(O)CCCSc1nnc(-c2ccc(C3CC3)cc2Cl)o1 [19f, 4-((5-(2-chloro-4-cyclopropylphenyl)-1,3,4-oxadiazol-2-yl)thio)butanoic acid]",Improvement in SRE.L potency relative to 8s,[7]; Me replaced by c-Pr,100 fold
same,pIC50,[5],11.92
same,Bleomycin-induced dermal fibrosis,"[6]; 3 and 10 mg/kg PO, both doses, 14 days",significantly reduced bleomycin-induced dermal fibrosis
same,In vivo potency relative to 8j,[6]; bleomycin-induced dermal fibrosis,at least 3 fold
same,Effect on CTGF gene expression,CTGF gene expression; 48 h pre-treatment,neither 8j nor 19f had any significant effect
same,Potency on CTGF gene expression relative to 8j,CTGF gene expression; 72 h pre-treatment,~ 100 x
same,Effect on CTGF gene expression,CTGF gene expression; 72 h pre-treatment,dose-dependently reduced CTGF gene expression
Cc1occc1-c1nnc(SCCC(=O)O)o1 [compound 24],SRE.L activity,[3],complete loss in activity
"O=C(O)CCCOc1nnc(-c2ccc(Cl)cc2Cl)o1 [compound 11, 4-((5-(2,4-dichlorophenyl)-1,3,4-oxadiazol-2-yl)oxy)butanoic acid]",SRE.L activity,[7],almost complete loss in activity
O=C(O)CSc1nnc(-c2ccc(Cl)cc2Cl)o1 [8p],pIC50,[5],< 4.00
same,SRE.L activity,[5],activity was completely lost
"CCOC(=O)CCSc1nnc(-c2ccc(Cl)cc2Cl)o1 [compound 6, Ethyl 3-((5-(2,4-dichlorophenyl)-1,3,4-oxadiazol-2-yl)thio)propanoate]",SRE.L activity,[5],maintained activity
